Rows were chosen to be rich in hits. Some 2.9% of all compounds tested hit in one or more screens of this group.
OX1R antag-1: OX1R (human) antagonism; O43613; inhibition, % at 6.6 µM; AID 485270; OX1R-expressing cells, FRET antagonist read-out; 330,000 tested, 1.8% active; in the data active = inhibition mostly above about 38%, no sharp cut-off; inactive = mostly below about 40%;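 note: 0% = agonist challenge alone and 100% = reference antagonist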
Target sequence (O43613 whole entry, looked up): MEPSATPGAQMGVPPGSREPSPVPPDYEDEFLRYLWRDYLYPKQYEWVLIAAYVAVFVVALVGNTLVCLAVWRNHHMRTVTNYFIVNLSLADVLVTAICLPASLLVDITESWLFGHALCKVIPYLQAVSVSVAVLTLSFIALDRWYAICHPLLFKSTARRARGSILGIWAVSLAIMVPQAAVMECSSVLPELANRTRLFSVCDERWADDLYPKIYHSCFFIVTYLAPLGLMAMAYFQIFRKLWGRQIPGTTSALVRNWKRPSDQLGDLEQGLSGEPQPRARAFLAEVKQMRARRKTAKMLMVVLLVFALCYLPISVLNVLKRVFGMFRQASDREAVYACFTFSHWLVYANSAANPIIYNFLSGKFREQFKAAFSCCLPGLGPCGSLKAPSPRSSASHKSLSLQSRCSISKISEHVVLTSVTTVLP
CHO-K1 Ca PAM: nonselective activator or artifact in parental CHO-K1 calcium assay; ATP EC20, Fluo-8 calcium fluorescence; 0% at ATP EC20, 100% at ATP max; activation, % at 3 µM; 360,000 tested, 0.02% active; AID 602247;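 active = activation above the run cutoff, the mean activation of all test compounds plus 3 SD, cut at about 40% in these data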;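 note: peak over basal fluorescence ratio in a 140 s read after ATP addition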
OX1R antag-2: antagonists of human orexin 1 receptor; AID 434989; 330,000 tested, 0.43% active; CHO/OX1R cells, Fluo-8 calcium fluorescence, orexin A; inhibition, % at 5 µM; O43613;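 active = inhibition above its plate's threshold, mean inhibition of all tested compounds on the plate plus 3 SD, cut at about 37% in these data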;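 note: 0% = orexin A challenge wells and 100% = SB-334867-A antagonist wells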
CHO parental Ca: counter-screen: ATP calcium response change in parental CHO cells. parental CHO-K1, ATP-induced calcium, Fluo-8 fluorescence. inhibition, % at 5.6 µM. 330,000 tested, 0.63% active. AID 463079;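 active = inhibition above that plate's mean sample inhibition plus 3 SD, cut at about 26% in these data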;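 note: 0% = ATP-challenged DMSO wells and 100% = DMSO wells without ATP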
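Assay system: untransfected parental CHO cell line. Also added: ATP agonist challenge. Dosing: one dose, 5.6 µM nominal. Measured by: Fluo-8 fluorescence. Read-out: % inhibition. Benchmarks: ATP wells versus no-ATP DMSO wells. Repeats: no replicates.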
CHO-K1 Ca antag: nonselective inhibitor or artifact in parental CHO-K1 cells; ATP-induced calcium, Fluo-8 fluorescence; inhibition, % at 3 µM; 360,000 tested, 0.6% active;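 active = inhibition above a per-plate cutoff, the plate's mean sample inhibition plus 3 SD, cut at about 24% in these data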;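 note: 0% = DMSO plus EC80 ATP and 100% = DMSO alone without ATP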
M1 ag parental: nonselective activator or artifact in parental CHO-K1 cells. Fluo-8 calcium fluorescence; scaled to maximal ATP response, vehicle zero. activation, % at 3 µM. 360,000 tested, 0.48% active. AID 602248; in the data active = activation above about 15%;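 note: untransfected CHO-K1 host cells lacking M1 receptor as counterscreen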
OX1R HTRF conf: confirmation of human orexin 1 receptor antagonists, HTRF format; shares compounds with OX1R antag-1; OX1R-expressing cells, HTRF antagonist assay; inhibition, % at 6.6 µM; 1,800 tested, 49% active; AID 492964; in the data active = inhibition above about 55%;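 note: CHO cells expressing OX1R stimulated with orexin A at about EC80; 0% = agonist challenge alone and 100% = reference antagonist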
CHO-K1 HTRF cnt: counter-screen for OX1R antagonists: effect in parental CHO-K1 cells; shares compounds with OX1R antag-1; HTRF counterscreen; inhibition, % at 6.6 µM; 1,800 tested, 48% active; in the data active = inhibition above about 17%;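 note: 0% = agonist challenge with vehicle and 100% = vehicle alone without agonist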
Numbers without * were called inactive; · = no result shown.

SMILES | OX1R antag-1 | CHO-K1 Ca PAM | OX1R antag-2 | CHO parental Ca | CHO-K1 Ca antag | M1 ag parental | OX1R HTRF conf | CHO-K1 HTRF cnt
Cc1nc2ccccc2c2oc(C(=O)Nc3ccc4c(c3)OCCO4)cc12 | 95.3* | 6.5 | -8.3 | -24.1 | 1.7 | 0.2 | 89.0* | 7.1
N#C/C(=C/c1ccc(Br)o1)C(N)=O | 78.6* | 17.1 | -11.4 | -11.8 | -9.3 | 0.1 | 43.6 | 11.8
COC(=O)c1cc(C)nc2c1C(=O)C(=O)C=C2N1CCOCC1 | 98.8* | -5.9 | -11.5 | -8.2 | 12.6 | 0.8 | 79.4* | 114.3*
CCOC(=O)c1cc2[nH]c3ccccc3c2[n+](-c2ccc([N+](=O)[O-])cc2)c1N | 137.6* | 6.5 | -0.9 | -13.5 | -1.5 | -0.1 | 57.0* | 69.0*
Cc1cc(C)nc(NC(=O)c2ccc([N+](=O)[O-])o2)n1 | 78.1* | 27.4 | 6.6 | -6.3 | -11.3 | 2.4 | 36.5 | 80.1*
N#Cc1ccc(NCC(=O)Nc2ccc(S(=O)(=O)N3CCCCC3)cc2)cc1 | -3.3 | 13.7 | 13.9 | 4.8 | -11.9 | 4.3 | · | ·
CC(=O)N(C)C1=C(O)c2ccccc2C(=O)C1=O | 83.4* | 4.2 | -7.4 | -2.1 | -3.7 | -0.1 | 51.3 | 93.5*
O=C1C(Cl)=C(NCCN2CCCCC2)C(=O)c2ccccc21 | 90.0* | 8.4 | -10.6 | 8.4 | 10.3 | 0.1 | 68.0* | 71.0*
CCOc1ccccc1NS(=O)(=O)c1ccc2oc(=O)ccc2c1 | 19.6 | 8.3 | -21.0 | -7.3 | -0.8 | 11.0 | · | ·
CC(C)(C)c1cc[n+](-c2nc([O-])sc2C=O)cc1 | 79.4* | 21.0 | 18.8 | -7.7 | 1.3 | 0.4 | 72.5* | 74.4*
CS(=O)(=O)c1ccccc1C(=O)Nc1ccc(S(=O)(=O)N2CCCC2)cc1 | 11.6 | 9.0 | 4.7 | -3.5 | -14.1 | 1.0 | · | ·
COc1ccc(NC(=O)C2CCCCN2S(=O)(=O)c2ccc(F)cc2)cc1 (stereo not drawn) | 87.2* | -9.2 | -17.1 | -11.4 | 4.8 | -0.3 | 42.1 | 10.1
COc1cccc(C(=O)N(Cc2nc(-c3cccc(C)c3)no2)C(C)C)c1OC | 81.0* | 7.1 | 11.4 | -12.6 | -11.4 | 1.6 | 68.6* | -9.1
O=C(CN1C2CCCC1CC(NC(=O)C1CCCCC1)C2)NCc1ccc(F)cc1 (stereo not drawn) | 6.9 | 4.1 | -26.3 | -20.1 | -15.7 | 0.3 | · | ·
c1ccc(CN2CCN(C3CCCSc4ccccc43)CC2)cc1 (stereo not drawn) | 86.6* | -13.4 | 8.2 | -22.8 | 2.6 | 0.0 | 78.9* | 3.1
CSc1ccc(CCNC(=O)CN2C(=O)c3cccnc3Oc3ccc(C)cc32)cc1 | 16.6 | -2.9 | -12.5 | -26.2 | 2.3 | 7.8 | · | ·
Cc1ccc(C(=O)Nc2ccc3c(c2)OCO3)cc1 | 10.3 | -8.8 | -19.5 | -10.5 | -0.2 | -0.3 | · | ·
CCOC(=O)CN1C=C(c2ccc3ccccc3n2)C(C[N+](=O)[O-])c2ccccc21 (stereo not drawn) | 117.0* | 12.5 | -19.9 | -21.1 | -3.9 | 1.6 | 55.3* | 66.6*
O=C(Nc1ccc2c(c1)OCCO2)c1cc2ccccc2o1 | 36.7 | -7.7 | -1.3 | 3.1 | 9.5 | 0.5 | · | ·
CC(=O)Nc1ccc(NC(=O)C(C)OC(=O)C(C)SCC(=O)Nc2ccc(C)cc2)cc1 (stereo not drawn) | 82.5* | 9.6 | -0.8 | 11.4 | 3.9 | 1.5 | 75.1* | 3.5
O=C1/C(=N\S(=O)(=O)c2cccs2)C([n+]2ccccc2)=C([O-])c2ccccc21 | 94.1* | 2.6 | -8.3 | -8.0 | 6.8 | 0.3 | 77.5* | 118.7*
CCCCN1C(=O)C(=O)N(CC(=O)N2CCc3ccccc32)C1=O | 6.5 | 12.4 | 1.6 | -21.5 | -17.8 | -0.2 | · | ·
O=C(Nc1cccc(Cl)c1)O/N=C\c1ccncc1 | -0.4 | -3.5 | 7.8 | -14.2 | -3.8 | 2.3 | · | ·
COc1ccc(C(=O)Oc2cccc(Nc3ncnc4ccccc34)c2)cc1OC | 83.8* | -4.4 | 14.0 | 3.0 | 6.4 | 10.1 | 50.3 | 10.9
CC(C)NC(=O)OCc1c(COC(=O)NC(C)C)c([N+](=O)[O-])n2c1CCC2 | · | 0.4 | · | · | -1.9 | -0.5 | · | ·
SMILES | OX1R antag-1 | CHO-K1 Ca PAM | OX1R antag-2 | CHO parental Ca | CHO-K1 Ca antag | M1 ag parental | OX1R HTRF conf | CHO-K1 HTRF cnt
O=C1c2ccc(Oc3ccc([N+](=O)[O-])cc3)cc2C(=O)N1CCCO | 10.0 | -6.3 | -17.7 | 2.7 | 9.7 | 1.4 | · | ·
CCOc1ccccc1NC(=O)CCS(=O)(=O)c1ccc(Br)cc1 | 10.3 | 1.6 | -32.9 | -18.4 | -4.6 | 0.0 | · | ·
Cc1cccc(CN2CCCC(C(=O)Nc3ccc(-c4cscn4)cc3)C2)c1 (stereo not drawn) | · | 3.0 | · | · | -7.6 | 6.0 | · | ·
Cc1ccc(-n2nnnc2SCC(=O)c2cc(C)n(CC3CCCO3)c2C)cc1 (stereo not drawn) | 10.2 | 1.9 | -15.7 | -10.6 | 7.7 | 0.4 | · | ·
CC1CCC/C(=N/Nc2ccc([N+](=O)[O-])cc2[N+](=O)[O-])C1 (stereo not drawn) | 107.5* | 4.2 | -17.6 | -15.4 | 8.7 | 0.4 | 34.9 | 27.1*
CCN(CC)c1ccc2cc(C(C)=O)c(=O)oc2c1 | 95.7* | 9.4 | 8.3 | 8.4 | -2.0 | 7.7 | 34.3 | 8.2
COc1ccc2nc(COC(=O)c3ccco3)c(C(C)=O)[n+]([O-])c2c1 | 125.5* | 13.2 | -5.7 | -27.6 | -4.8 | 1.1 | 31.8 | 34.9*
Cc1ccc(C)n1-c1nccc(-c2cccs2)n1 | 18.6 | 11.4 | -8.2 | -11.5 | -4.9 | 0.1 | · | ·
CCCOc1cccc(NC(=O)c2cc(C)oc2C)c1 | 77.7* | -0.7 | -47.5 | -34.6 | -5.6 | -0.5 | 19.9 | 13.2
Cc1cccc(NC(=O)CSCC(=O)N(C)CCOc2ccc(Cl)cc2)c1 | 12.7 | 10.4 | -41.2 | 0.7 | 13.1 | 1.0 | · | ·
O=C(CSc1nnc(-c2cccs2)o1)N1CCc2ccccc21 | 9.8 | 14.9 | -24.7 | -13.7 | -14.4 | 1.6 | · | ·
Oc1ccc(NC(=S)N=Nc2c(O)[nH]c3ccccc23)cc1 | 91.8* | 15.1 | -3.6 | -6.9 | -4.3 | 1.4 | 80.2* | 7.2
CC1(C)C[C@H]2C3=CCC4[C@@]5(C)CC[C@H](O[C@@H]6O[C@H](C(=O)O)[C@@H](O)[C@H](O)[C@H]6O)[C@@](C)(CO)C5CC[C@@]4(C)[C@]3(C)C[C@H](O)[C@@]2(CO)[C@@H](O)[C@@H]1O (stereo partly drawn) | 3.0 | -0.4 | -15.7 | -11.2 | -1.9 | 0.1 | · | ·
Cc1cc(C)c(O)c(-c2cc(C(=O)NCCc3ccc(S(N)(=O)=O)cc3)[nH]n2)c1 | 98.0* | -8.8 | -18.3 | -2.6 | -5.8 | 0.0 | 18.9 | -1.2
COc1ccc(-c2ccc(SCC(=O)c3cccs3)nn2)cc1 | 50.4 | -15.1 | -17.3 | -16.4 | 8.0 | 0.5 | · | ·
COc1ccccc1NCC(=O)N/N=C(\C)c1ccc(Br)s1 | 9.2 | 3.3 | -9.7 | -8.7 | 1.1 | 0.1 | · | ·
O=C(CSc1nc(=O)[nH]c2c1CCCC2)Nc1ccc(F)cc1F | 12.6 | -5.5 | -15.5 | -16.2 | 7.5 | -0.4 | · | ·
CCOC(=O)c1c(C)oc2c1C(=O)c1ccccc1C2=O | 85.2* | -9.4 | -20.2 | -6.6 | 3.1 | 0.4 | 82.0* | 47.3*
NCCCC[C@@H]1NC(=O)c2cc([N+](=O)[O-])cc(I)c2SC[C@@H](C(=O)NCC(N)=O)NC(=O)CNC1=O | 86.7* | -13.0 | -15.2 | -1.1 | -5.6 | 0.1 | 30.7 | 56.1*

High-throughput results: PubChem BioAssay, The Scripps Research Institute Molecular Screening Center
